Data taken from article PMC8159431 (Chemical Science, 2020).
Like-named read-outs stand apart in the source and are kept apart here.

How the values were obtained:
Assay type in all cases: binding
Aβ40 aggregates = Aβ40 aggregates (Homo sapiens, UniProt P05067)
Procedure, shortened: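 Aβ40 aggregates were taken at 90 min, 200 min and 24 h from a compound-free aggregation run and ultracentrifuged. They were titrated with a range of probe concentrations, and fluorescence intensity was read. Kd was obtained by curve fitting (n = 3). Binding ratio is Kd relative to the Kd of the 50% sucrose tau fraction.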

[1] = molecular target: tau aggregates (Tau-441 human) (Homo sapiens, UniProt P10636); test: Fluorimeter assay with aliquots of the tau aggregation; details: tau aggregates at different time points
Sequence of tau aggregates (Tau-441 human) (P10636 1-441 isoform P10636-8): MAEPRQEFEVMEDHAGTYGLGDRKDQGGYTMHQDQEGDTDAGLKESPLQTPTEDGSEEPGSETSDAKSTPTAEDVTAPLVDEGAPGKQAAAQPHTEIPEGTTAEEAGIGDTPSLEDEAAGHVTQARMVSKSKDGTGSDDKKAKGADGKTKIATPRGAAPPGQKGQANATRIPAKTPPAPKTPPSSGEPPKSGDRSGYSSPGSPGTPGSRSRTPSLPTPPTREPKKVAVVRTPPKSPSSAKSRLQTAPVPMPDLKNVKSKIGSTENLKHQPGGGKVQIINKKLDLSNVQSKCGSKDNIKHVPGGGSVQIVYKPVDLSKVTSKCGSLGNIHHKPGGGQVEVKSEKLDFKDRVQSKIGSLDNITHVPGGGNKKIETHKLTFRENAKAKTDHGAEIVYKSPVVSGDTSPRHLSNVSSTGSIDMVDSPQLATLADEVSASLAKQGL

[2] = molecular target: tau (0N4R) aggregates, sucrose gradient fractions (Homo sapiens, UniProt P10636)
Sequence of tau (0N4R) aggregates, sucrose gradient fractions (P10636 1-383 isoform P10636-6): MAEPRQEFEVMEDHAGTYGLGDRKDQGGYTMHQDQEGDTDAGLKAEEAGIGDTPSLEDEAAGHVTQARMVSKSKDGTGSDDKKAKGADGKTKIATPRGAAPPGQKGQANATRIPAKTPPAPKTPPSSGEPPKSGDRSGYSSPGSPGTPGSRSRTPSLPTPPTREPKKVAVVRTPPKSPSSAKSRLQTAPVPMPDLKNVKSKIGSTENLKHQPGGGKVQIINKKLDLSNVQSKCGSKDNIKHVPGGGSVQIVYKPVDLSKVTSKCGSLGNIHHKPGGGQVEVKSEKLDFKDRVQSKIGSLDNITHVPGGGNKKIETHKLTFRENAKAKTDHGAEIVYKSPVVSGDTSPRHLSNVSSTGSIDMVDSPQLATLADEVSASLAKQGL
Procedure, shortened: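 Tau aggregates were separated by sucrose gradient ultracentrifugation into 10–50% fractions, and the 20% fraction was characterised by TEM. Each fraction was titrated with the test compound and fluorescence intensity was read. Kd was obtained by curve fitting (n = 3–6). Ratios compare Kd with the 50% sucrose tau Kd, and tau Kd with the Kd for Aβ40 aggregates at 200 min.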

Sequence of Aβ40 aggregates (P05067 672-711 limits assumed): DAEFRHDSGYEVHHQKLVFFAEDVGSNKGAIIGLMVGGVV

O=C(O)Cc1cc(-c2ccc(C(=O)O)s2)sc1-c1ccc(-c2sc(-c3ccc(C(=O)O)s3)cc2CC(=O)O)s1 [pFTAA, 3''',4'-bis(carboxymethyl)-[2,2':5',2'':5'',2''':5''',2''''-quinquethiophene]-5,5''''-dicarboxylic acid]
binding ratio (Kd compared with the 50% sucrose tau Kd) (Aβ40 aggregates; 200 minute Aβ): 5
binding ratio (Kd compared with the 50% sucrose tau Kd) (Aβ40 aggregates; 24 hour Aβ): 3
Kd (Aβ40 aggregates; Aβ40 aggregates at 90 min): no binding affinity
Kd (Aβ40 aggregates; Kd, Aβ40 aggregates at 200 min): 930 ± 300 nM
Kd (Aβ40 aggregates; Kd, Aβ40 aggregates at 24 h): 650 ± 190 nM
emission spectrum shift over the tau aggregation [1]: No emission spectrum shifts
binding ratio (Kd compared with the 50% sucrose tau Kd) ([2]; 10% sucrose tau): 148
binding ratio (Kd compared with the 50% sucrose tau Kd) ([2]; 20% sucrose tau): 14
binding ratio (Kd compared with the 50% sucrose tau Kd) ([2]; 30% sucrose tau): 26
binding ratio (Kd compared with the 50% sucrose tau Kd) ([2]; 40% sucrose tau): 6
binding ratio (Kd compared with the 50% sucrose tau Kd) ([2]; 50% sucrose tau): 1
Kd ([2]; 10% sucrose tau fraction): 29600 ± 2100 nM
Kd ([2]; 20% sucrose tau fraction): 2750 ± 570 nM
Kd ([2]; 40% sucrose tau fraction): 1290 ± 200 nM
Kd ([2]; 50% sucrose tau fraction): 200 ± 10 nM
